The text below walks through data of ChEMBL document CHEMBL1177873, “Synthesis and evaluation of some new benzothiazole derivatives as potential antimicrobial agents” (Eur J Med Chem, 2010).

≈ marks a conversion by molar mass, not a printed value. Calls of active or inactive are those of the source. The rule behind the calls is not given here.

Assay [1] has as its system Bacillus subtilis. Nature of the assay: Antibacterial activity against Bacillus subtilis MTCC 441 at 10 ug/ml after 24 hrs by cup-plate method. It counts as functional, organism-based. In short, it runs like this:
(§1)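 Cup-plate diffusion in nutrient agar, incubated 24 h at 37 °C. Compounds dissolved in DMF and tested at the single concentration given in the line. DMF served as the solvent control and ciprofloxacin as the reference standard. Read-out is the zone of inhibition diameter in mm.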

Assay [2] has as its system Escherichia coli. As to the kind of experiment: Antibacterial activity against Escherichia coli MTCC 443 at 1 ug/ml after 24 hrs by cup-plate method. It counts as functional, organism-based. Summed up: as §1
In assay [3] the test system is Streptomyces griseus. As to the kind of experiment: Antibacterial activity against Streptomyces griseus MTCC 1540 at 10 ug/ml after 24 hrs by cup-plate method. The class given is functional, organism-based. Summed up: as §1
The test system of assay [4] is Aspergillus niger. As to the kind of experiment: Antifungal activity against Aspergillus niger MTCC 282 at 30 ug/ml after 48 hrs by cup-plate method. It counts as functional. Particulars: MTCC 282, 48 h, read-out: DIZ. Summed up: (§2)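 Cup-plate diffusion on Sabouraud's dextrose agar, incubated 48 h at 28 °C. Compounds in DMF, which also served as the control, with fluconazole as the reference standard.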

In assay [5] the test system is Escherichia coli. Nature of the assay: Antibacterial activity against Escherichia coli MTCC 443 at 100 ug/ml after 24 hrs by cup-plate method relative to ciprofloxacin. The class given is functional, organism-based.
For assay [6], the system named is Escherichia coli. As to the kind of experiment: Antibacterial activity against Escherichia coli MTCC 443 at 500 ug/ml after 24 hrs by cup-plate method. The class given is functional, organism-based. In short, it runs like this:
as §1

Assay [7] relates to Candida albicans. As to the kind of experiment: Antifungal activity against Candida albicans MTCC 227 at 30 ug/ml after 48 hrs by cup-plate method. Particulars: MTCC 227, 48 h, read-out: DIZ. The class given is functional. Summed up:
as §2

In assay [8] the test system is Streptomyces griseus. Nature of the assay: Antibacterial activity against Streptomyces griseus MTCC 1540 after 24 hrs. The class given is functional. Particulars: MTCC 1540, 24 h. Summed up:
(§3)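 MIC was taken as the lowest concentration giving 100% growth inhibition relative to a drug-free control, after 24 h at 37 °C in nutrient agar. Compounds were dissolved in DMF, and ciprofloxacin was the reference.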

For assay [9], the system named is Bacillus subtilis. Nature of the assay: Antibacterial activity against Bacillus subtilis MTCC 441 after 24 hrs. Particulars: MTCC 441, 24 h. It counts as functional. In short, it runs like this:
as §3

Assay [10] concerns Bacillus subtilis. As to the kind of experiment: Antibacterial activity against Bacillus subtilis MTCC 441 at 1 ug/ml after 24 hrs by cup-plate method. It counts as functional, organism-based. Summed up:
as §1

For assay [11], the system named is Bacillus subtilis. Nature of the assay: Antibacterial activity against Bacillus subtilis MTCC 441 at 500 ug/ml after 24 hrs by cup-plate method. The class given is functional, organism-based. In short, it runs like this: as §1
For assay [12], the system named is Escherichia coli. Nature of the assay: Antibacterial activity against Escherichia coli MTCC 443 at 200 ug/ml after 24 hrs by cup-plate method relative to ciprofloxacin. It counts as functional, organism-based.
Assay [13] concerns Streptomyces griseus. As to the kind of experiment: Antibacterial activity against Streptomyces griseus MTCC 1540 at 1 ug/ml after 24 hrs by cup-plate method. It counts as functional, organism-based. Summed up:
as §1

Assay [14] deals with Streptomyces griseus. As to the kind of experiment: Antibacterial activity against Streptomyces griseus MTCC 1540 at 100 ug/ml after 24 hrs by cup-plate method. It counts as functional, organism-based. In short, it runs like this:
as §1

Assay [15] relates to Bacillus subtilis. As to the kind of experiment: Antibacterial activity against Bacillus subtilis MTCC 441 at 200 ug/ml after 24 hrs by cup-plate method relative to ciprofloxacin. The class given is functional, organism-based.
The subject of assay [16] is Escherichia coli. As to the kind of experiment: Antibacterial activity against Escherichia coli MTCC 443 at 10 ug/ml after 24 hrs by cup-plate method. It counts as functional, organism-based. Summed up:
as §1

Assay [17] has as its system Streptomyces griseus. Nature of the assay: Antibacterial activity against Streptomyces griseus MTCC 1540 at 200 ug/ml after 24 hrs by cup-plate method relative to ciprofloxacin. It counts as functional, organism-based.
Assay [18] has as its system Escherichia coli. As to the kind of experiment: Antibacterial activity against Escherichia coli MTCC 443 after 24 hrs. The class given is functional. Conditions: MTCC 443, 24 h. In short, it runs like this: as §3
Assay [19] deals with Bacillus subtilis. As to the kind of experiment: Antibacterial activity against Bacillus subtilis MTCC 441 at 100 ug/ml after 24 hrs by cup-plate method relative to ciprofloxacin. It counts as functional, organism-based.
The test system of assay [20] is Streptomyces griseus. As to the kind of experiment: Antibacterial activity against Streptomyces griseus MTCC 1540 at 500 ug/ml after 24 hrs by cup-plate method. The class given is functional, organism-based. In short, it runs like this:
as §1

For orientation: MIC means the lowest concentration found to suppress growth. The low end stands for inhibition by little substance, the high end for a need for much substance. In the case of `Sc1nnc(CCNc2nc3ccccc3s2)n1/N=C/c1ccccc1`, the result in assay [1], in assay [2], in assay [3], in [5], in [10] and in assay [13] was inactive. The outcome in assay [14], in assay [16] and in [19] was inactive. Moreover, the zone of inhibition at 30 µg/mL in assay [4] came to 16 mm; in assay [7] it was 22 mm. Moreover, the outcome in assay [6], in assay [11], in assay [12], in assay [15], in [17] and in assay [20] was Active. Besides, the MIC in assay [8], in [9] and in assay [18] was 500 µg/mL (≈ 1310 µM) in each case.
